Activity calls are given as the source filed them. The rule behind the calls is not given here.
Key:
[1] = system: M21; test: Cell cycle arrest in human M21 cells assessed as accumulation at G0/G1 phase at 5 times IC50 after 24 hrs using propidium iodide staining by flow cytometric analysis (reference value: 61%); format: functional
In short: (§1)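 Cells were trypsinized, fixed in ice-cold ethanol, treated with RNase, and stained with propidium iodide (1 mg/mL stock) for 1 h on ice. Cell-cycle distribution was measured by flow cytometry.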

[2] = system: M21; test: Cell cycle arrest in human M21 cells assessed as accumulation at S phase at 5 times IC50 after 24 hrs using propidium iodide staining by flow cytometric analysis (reference value: 30%); format: functional; in short: as §1
[3] = system: M21; test: Cell cycle arrest in human M21 cells assessed as accumulation at G2/M phase at 5 times IC50 after 24 hrs using propidium iodide staining by flow cytometric analysis (reference value: 9%); format: functional; in short: as §1
[4] = system: MDA-MB-231; test: Displacement of N,N'-ethylenebis(iodoacetamide) from beta-tubulin colchicine-binding site in human MDA-MB-231 cells at 1000 times IC50 preincubated for 2 hrs before N,N'-ethylenebis(iodoacetamide) addition measured after 1.5 hrs by chemiluminescence assay; format: cell-based
In short: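 EBI (100, final) was added for 1.5 h at 37 °C with drug present; control was 0.5% DMSO. Sonicated lysates (20 µg protein) were run on 10% SDS-PAGE and blotted with anti-β-tubulin TUB 2.1. The β-tubulin–EBI adduct was scored by ECL.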

[5] = system: M21; test: Disruption of cytoskeleton microtubule structure of human M21 cells at 5 times IC50 after 16 hrs by indirect immunofluorescence assay; format: functional, cell-based
In short: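 Cells were fixed in 3.7% formaldehyde, permeabilized with saponin, and stained with anti-β-tubulin TUB 2.1, Alexa-488 anti-mouse secondary and DAPI. Fluorescence microscopy was used for imaging.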

[6] = Toxicity against fertilized chicken embryo assessed as mortality at 3 ug, iv by CAM assay; format: organism-based, Gallus gallus; conditions: in vivo, read-out: Activity
In short: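 HT-1080 fibrosarcoma cells (3.5 × 10⁵ cells/egg) grafted onto the chorioallantoic membrane of fertilized chicken eggs (10 days preincubation). On day 11, drug in DMSO diluted into excipient (ethanol:cremophor:PBS 6.25:6.25:87.5) given iv at 3 µg per egg. Chick mortality recorded over 7-day tumor growth period. Untreated eggs as negative controls and for normalization. Cumulative results from two independent experiments, 10–12 eggs each.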

[7] = system: HT-1080; test: Antitumor activity against human HT1080 cells xenografted in chicken chorioallantoic membrane assessed as inhibition of tumor growth at 1 to 3 ug, iv measured on day 17 by CAM assay; format: functional
In short: (§2)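 Fertilized chicken eggs were incubated 10 days, then 3.5 × 10⁵ HT-1080 cells/egg were applied to the exposed chorioallantoic membrane. On day 11, drug was given iv in DMSO diluted in excipient (ethanol:cremophor:PBS 6.25:6.25:87.5). Read-out was tumor wet weight as % of untreated eggs, plus chick mortality. Data were pooled from two independent experiments of 10–12 eggs each.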

[8] = system: HT-1080; test: Antiangiogenic activity in human HT1080 cells xenografted in chicken chorioallantoic membrane assessed as vascular disruption at 1 to 3 ug, iv measured on day 17 by CAM assay; format: functional
[9] = system: CHO-TAX 5-6; test: Ratio of IC50 for paclitaxel-resistant CHO-TAX 5-6 cells to IC50 for CHO cells; format: functional, Cricetulus griseus
In short: (§3)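 Each ratio is the IC50 in the resistant line divided by the IC50 in its parental line (CHO for CHO-TAX 5-6 and CHO-VV 3-2; CEM for CEM-VLB).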

[10] = system: CHO-VV 3-2; test: Antiproliferative activity against colchicine and vinblastine-resistant CHO-VV 3-2 cells after 48 hrs by SRB assay; format: functional, cell-based; conditions: Cricetulus griseus, CHO-VV 3-2, 48 h
In short: (§4)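 Adherent cells were seeded per line (e.g. HT-29 5000, M21 3500, MCF7 7500, CHO and CHO-VV 3-2 and CHO-TAX 5-6 1000 cells/well) and grown 24 h at 37 °C, 5% CO₂. DMSO-solubilized drug was diluted in medium and added at 1000–0.98 nM for 48 h. Cells were fixed with cold 10% TCA and stained with 0.1% sulforhodamine B, with absorbance read at 530–565 nm.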

[11] = system: CHO-VV 3-2; test: Ratio of IC50 for colchicine and vinblastine-resistant CHO-VV 3-2 cells to IC50 for CHO cells; format: functional, Cricetulus griseus; in short: as §3
[12] = Antiproliferative activity against human multidrug-resistant CEM/VLB cells after 48 hrs by SRB assay; format: functional
[13] = system: CCRF-CEM; test: Ratio of IC50 for human multidrug-resistant CEM/VLB cells to IC50 for human CEM cells; format: functional; in short: as §3
[14] = system: HT-1080; test: Antitumor activity against human HT1080 cells xenografted in chicken chorioallantoic membrane assessed as inhibition of tumor growth at 3 ug, iv measured on day 17 by CAM assay; format: functional; in short: as §2
[15] = system: HT-29; test: Antiproliferative activity against human HT-29 cells after 48 hrs by SRB assay; format: functional, cell-based; conditions: HT-29, 48 h; in short: as §4
[16] = system: M21; test: Antiproliferative activity against human M21 cells after 48 hrs by SRB assay; format: functional, cell-based; conditions: M21, 48 h; in short: as §4
[17] = system: MCF7; test: Antiproliferative activity against human MCF7 cells after 48 hrs by SRB assay; format: functional, cell-based; conditions: MCF7, 48 h; in short: as §4
[18] = system: K562; test: Antiproliferative activity against human K562 after 48 hrs by SRB assay; format: functional, cell-based; conditions: K562, 48 h
[19] = system: L1210; test: Antiproliferative activity against mouse L1210 after 48 hrs by SRB assay; format: functional, cell-based; conditions: L1210, 48 h
[20] = system: DU-145; test: Antiproliferative activity against human DU145 after 48 hrs by SRB assay; format: functional, cell-based; conditions: DU-145, 48 h
[21] = system: HT-1080; test: Antiproliferative activity against human HT1080 after 48 hrs by SRB assay; format: functional, cell-based; conditions: HT-1080, 48 h; in short: as §4
[22] = system: MDA-MB-231; test: Antiproliferative activity against human MDA-MB-231 after 48 hrs by SRB assay; format: functional, cell-based; conditions: MDA-MB-231, 48 h
[23] = system: SK-OV-3; test: Antiproliferative activity against human SKOV3 after 48 hrs by SRB assay; format: functional, cell-based; conditions: SK-OV-3, 48 h; in short: as §4
[24] = system: CCRF-CEM; test: Antiproliferative activity against human CEM after 48 hrs by SRB assay; format: functional, cell-based
[25] = system: CHO-TAX 5-6; test: Antiproliferative activity against paclitaxel-resistant CHO-TAX 5-6 cells after 48 hrs by SRB assay; format: functional, cell-based; conditions: Cricetulus griseus, CHO-TAX 5-6, 48 h; in short: as §4
[26] = Antiproliferative activity against mouse B16F0 after 48 hrs by SRB assay
[27] = Antiproliferative activity against mouse P388D1 after 48 hrs by SRB assay; conditions: P388D1, 48 h
[28] = system: CHO; test: Antiproliferative activity against Chinese hamster CHO after 48 hrs by SRB assay; conditions: Cricetulus griseus

## COc1ccc(/C=C\c2cc(OC)c(OC)c(OC)c2)cc1O [COMBRETASTATIN A4]
[1]
  Activity: 2%
[2]
  Activity: 0%
[3]
  Activity: 98%
[4]
  Activity: Active
[5]
  Activity: Active
[6]
  mortality: 45%
[7]
  growth inhibition (GI): 45%
[8]
  Activity: 48%

## CCc1cccc(NS(=O)(=O)c2ccc(N3CCNC3=O)cc2)c1
[9]
  Ratio IC50: 0.61
[10]
  IC50: 250 nM
[11]
  Ratio IC50: 1.1
[12]
  IC50: 450 nM
[13]
  Ratio IC50: 2.3
[1]
  Activity: 0%
[2]
  Activity: 5%
[3]
  Activity: 95%
[4]
  Activity: Active
[5]
  Activity: Active
[6]
  mortality: 11%
[14]
  growth inhibition (GI): 45%
[15]
  IC50: 110 nM
[16]
  IC50: 82 nM
[17]
  IC50: 130 nM
[18]
  IC50: 230 nM
[19]
  IC50: 200 nM
[20]
  IC50: 730 nM
[21]
  IC50: 200 nM
[22]
  IC50: 1410 nM
[23]
  IC50: 230 nM
[24]
  IC50: 200 nM
[25]
  IC50: 140 nM
[26]
  IC50: 270 nM
[27]
  IC50: 250 nM
[28]
  IC50: 230 nM
